Assay results as given in ChEMBL document CHEMBL3244135, “11,12-Secoprostaglandins. 1. Acylhydroxyalkanoic acids and related compounds” (J Med Chem, 1977).
The source made the active and inactive calls. The rule behind the calls is not given here.

What was measured:
Mus musculus [1] = species on record: Mus musculus; test: Binding affinity to prostanoid receptor in [8-14C]-adenine-treated CD-1 mouse ovary assessed as increase in c-AMP production at 10 ug/mL after 30 mins by paper chromatographic analysis in presence of phosphodiesterase inhibitor theophylline; format: tissue-based; settings: Female gonad
How it was run: (§1)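 Virgin CD-1 female mice over 70 days old; three ovaries (15-25 mg), denuded of fat, preincubated 1 h at 37 °C in 2 ml aerated Krebs–Ringer phosphate pH 7.2 with 1 μCi adenine-8-14C. Theophylline (0.2 ml of 0.05 M stock) and compound in Me2SO then added, 30 min at 37 °C. Stopped with trichloroacetic acid; cAMP-14C isolated, paper chromatography; expressed as fold over untreated ovaries.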

Mus musculus [2] = species on record: Mus musculus; test: Binding affinity to prostanoid receptor in [8-14C]-adenine-treated CD-1 mouse ovary assessed as increase in c-AMP production at 25 ug/mL after 30 mins by paper chromatographic analysis in presence of phosphodiesterase inhibitor theophylline; format: tissue-based; settings: Female gonad; how it was run: as §1
Mus musculus [3] = species on record: Mus musculus; test: Binding affinity to prostanoid receptor in [8-14C]-adenine-treated CD-1 mouse ovary assessed as increase in c-AMP production at 100 ug/mL after 30 mins by paper chromatographic analysis in presence of phosphodiesterase inhibitor theophylline; format: tissue-based; settings: Female gonad; how it was run: as §1
Rattus norvegicus = species on record: Rattus norvegicus; test: Binding affinity to prostanoid receptor in Holtzman rat lipocytes assessed as compound equivalent to 1 ng cold PGE1 in displacing [3H]-PGE1 from receptor after 30 mins; format: cell-based; settings: in the assay text read “after 60 mins” for “after 30 mins”
How it was run: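 Test compound at appropriate concentrations incubated with 0.4 ng [3H]-PGE1 and 125 μg rat lipocyte binding preparation for 60 min at 37 °C. Bound [3H]-PGE1 then measured.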

[4] = molecular target: T1, 15-hydroxyprostaglandin dehydrogenase [NAD(+)] (Homo sapiens, UniProt P15428); test: Stability of the compound assessed as prostaglandin 15-hydroxydehydrogenase (unknown origin)-mediated metabolite formation; format: ADME
T1 sequence (P15428 whole entry): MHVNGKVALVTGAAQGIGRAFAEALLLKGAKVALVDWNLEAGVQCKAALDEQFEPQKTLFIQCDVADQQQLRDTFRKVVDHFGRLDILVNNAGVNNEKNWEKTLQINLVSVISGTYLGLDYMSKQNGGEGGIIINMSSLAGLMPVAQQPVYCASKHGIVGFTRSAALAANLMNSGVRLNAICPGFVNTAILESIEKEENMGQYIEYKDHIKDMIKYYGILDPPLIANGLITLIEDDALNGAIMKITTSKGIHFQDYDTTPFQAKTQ

Canis familiaris [5] = test: Renal vasodilatory activity in dog assessed as increase in renal blood flow at 0.5 mg/kg/min, iv administered as infusion relative to control; format: functional, Canis lupus familiaris, Kidney
How it was run: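 Anesthetized dogs given intravenous infusion of 0.5 mg/kg/min. Renal blood flow measured electromagnetically in a single kidney. Read-out is the maximum increase above the control flow value.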

Cavia porcellus [6] = test: Inhibition of collagen-induced platelet aggregation in po dosed guinea pig; format: functional
How it was run: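 Test compound given orally to guinea pigs. Collagen-induced platelet aggregation then measured. Potency expressed as ED50 in mg/kg.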

Mus musculus [7] = species on record: Mus musculus; test: Binding affinity to prostanoid receptor in [8-14C]-adenine-treated CD-1 mouse ovary assessed as increase in c-AMP production at 0.01 ug/mL after 30 mins by paper chromatographic analysis in presence of phosphodiesterase inhibitor theophylline; format: tissue-based; settings: Female gonad; how it was run: as §1
Mus musculus [8] = species on record: Mus musculus; test: Binding affinity to prostanoid receptor in [8-14C]-adenine-treated CD-1 mouse ovary assessed as increase in c-AMP production at 0.05 ug/mL after 30 mins by paper chromatographic analysis in presence of phosphodiesterase inhibitor theophylline; format: tissue-based; settings: Female gonad; how it was run: as §1
Mus musculus [9] = species on record: Mus musculus; test: Binding affinity to prostanoid receptor in [8-14C]-adenine-treated CD-1 mouse ovary assessed as increase in c-AMP production at 0.1 ug/mL after 30 mins by paper chromatographic analysis in presence of phosphodiesterase inhibitor theophylline; format: tissue-based; settings: Female gonad; how it was run: as §1
Mus musculus [10] = species on record: Mus musculus; test: Binding affinity to prostanoid receptor in [8-14C]-adenine-treated CD-1 mouse ovary assessed as increase in c-AMP production at 1 ug/mL after 30 mins by paper chromatographic analysis in presence of phosphodiesterase inhibitor theophylline; format: tissue-based; settings: Female gonad; how it was run: as §1
Canis familiaris [11] = test: Renal vasodilatory activity in dog assessed as increase in renal blood flow administered through infusion into renal artery; format: functional, organism-based; settings: Canis lupus familiaris; Kidney
Cavia porcellus [12] = test: Inhibition of collagen-induced platelet aggregation in ip dosed guinea pig; format: functional
Mus musculus [13] = species on record: Mus musculus; test: Binding affinity to prostanoid receptor in [8-14C]-adenine-treated CD-1 mouse ovary assessed as increase in c-AMP production at 50 ug/mL after 30 mins by paper chromatographic analysis in presence of phosphodiesterase inhibitor theophylline; format: tissue-based; settings: Female gonad; how it was run: as §1
Mus musculus [14] = species on record: Mus musculus; test: Binding affinity to prostanoid receptor in [8-14C]-adenine-treated CD-1 mouse ovary assessed as increase in c-AMP production at 200 ug/mL after 30 mins by paper chromatographic analysis in presence of phosphodiesterase inhibitor theophylline; format: tissue-based; settings: Female gonad; how it was run: as §1

Structure (SMILES)	fold change (FC) (Mus musculus [1])	fold change (FC) (Mus musculus [2])	fold change (FC) (Mus musculus [3])	Activity (Rattus norvegicus)	Stability [4]	other results
CCCCCC(O)/C=C/CC(CCCCCCC(=O)O)C(C)=O (centres undefined)	2	8	14	3.2 µgequiv	Stable	–
CC(=O)C(CCCCO)CCCCCCC(=O)O (centres undefined)	–	1	1	450 µgequiv	Stable	–
CCCCCC(O)CCCC(CO)CCCCCCC(=O)O (centres undefined)	8	9	18	4.6 µgequiv	Stable	–
CCCCC[C@@H](O)C#CCC(CCCCCCC(=O)O)C(C)=O (some centres undefined)	2	3	3	–	Stable	–
CCCCCC(O)C#CCC(CCCCCCC(=O)O)C(C)=O (centres undefined)	2	4	7	–	Stable	–
CC(=O)C(CCCCCCC(=O)O)CCCC1(O)CCCCC1 (centres undefined)	1	3	4	> 125 µgequiv	Stable	–
CCCCCCCC(O)CCCC(CCCCCCC(=O)O)C(C)=O (centres undefined)	19	37	39	6.6 µgequiv	Stable	–
CC(=O)C(CCCCCCC(=O)O)CCCC(C)O (centres undefined)	–	1	1	> 100 µgequiv	Stable	–
CCCCCC(O)CCCC(CCCCCCC(=O)O)C(C)=O (mixture of isomers) [listing 1 of 2 here]	–	–	–	–	Stable	Activity (Canis familiaris [5]): 92 mL/min; ED50 (Cavia porcellus [6]): 6.5 mg/kg
CC(=O)C(CC#CC1(O)CCCCC1)CCCCCCC(=O)O (centres undefined)	–	1	1	–	Stable	–
CCCCC[C@H](O)C#CCC(CCCCCCC(=O)O)C(C)=O (some centres undefined)	3	7	–	–	Stable	–
CC(=O)C(CCCCCCC(=O)O)CCCC(O)CCc1ccccc1 (centres undefined)	1	1	2	–	Stable	–
CCCCC[C@@H](O)CCCC(CCCCCCC(=O)O)C(C)=O (some centres undefined)	5	12	19	2.1 µgequiv	Stable	–
CCCCCC(=O)CCCC(CCCCCCC(=O)O)C(C)=O (centres undefined)	2	4	9	7 µgequiv	Stable	–
CCCCCC(C)(O)CCCC(CCCCCCC(=O)O)C(C)=O (centres undefined)	4	9	11	0.4 µgequiv	Stable	–
CCCCC[C@H](O)CCCC(CCCCCCC(=O)O)C(C)=O (some centres undefined)	19	25	29	3.2 µgequiv	Stable	–
CCCCCC(O)CCCC(CCCCCCC(=O)O)C(=O)CC (centres undefined)	6	17	26	2.4 µgequiv	Stable	–
CCCCCC(O)CCCC(CCCCCCC(=O)O)C(C)O (centres undefined)	15	25	33	2.5 µgequiv	Stable	–
CC(=O)C(CCCCCCCCCO)CCCCCCC(=O)O (centres undefined)	1	1	1	> 125 µgequiv	Stable	–
CCCCCCC(O)CCC(CCCCCCC(=O)O)C(C)=O (centres undefined)	5	–	11	41 µgequiv	Stable	–
CCCCC(O)CCCCC(CCCCCCC(=O)O)C(C)=O (centres undefined)	9	9	20	2.1 µgequiv	Stable	–
CCCCC[C@H](O)/C=C/[C@H]1[C@H](O)CC(=O)[C@@H]1CCCCCCC(=O)O [ALPROSTADIL]	–	–	–	–	–	fold change (FC) (Mus musculus [7]): 8; fold change (FC) (Mus musculus [8]): 29; fold change (FC) (Mus musculus [9]): 25; fold change (FC) (Mus musculus [10]): 54; Activity (Canis familiaris [11]): Active; inhibition (Cavia porcellus [6]): inactive; ED50 (Cavia porcellus [12]): 0.02 mg/kg
CCCCC[C@H](O)/C=C/[C@H]1[C@H](O)CC(=O)[C@@H]1C/C=C\CCCC(=O)O	80	–	–	1.4 ngequiv	–	fold change (FC) (Mus musculus [7]): 14; fold change (FC) (Mus musculus [8]): 35; fold change (FC) (Mus musculus [9]): 57; fold change (FC) (Mus musculus [10]): 75
CCCCCC(O)CCCC(CCCCCCC(=O)O)C(C)=O (racemic)	7	19	23	–	–	–
CCCC(O)CCCCCC(CCCCCCC(=O)O)C(C)=O (centres undefined)	4	4	8	65 µgequiv	Stable	–
CCCCCC(O)CCCC(CCCCCCC(=O)O)C(C)=O (mixture of isomers) [listing 2 of 2 here]	11	14	23	1.7 µgequiv	–	fold change (FC) (Mus musculus [10]): 2; fold change (FC) (Mus musculus [13]): 16; fold change (FC) (Mus musculus [14]): 16
CCCCCC[C@@H](O)C/C=C/CCCCCCCC(=O)O	–	–	2	–	–	fold change (FC) (Mus musculus [13]): 2; fold change (FC) (Mus musculus [14]): 1
